# Measurements: publication PMC3729215 (Bioorganic & medicinal chemistry, 2011)
# What was measured:
# [1] = biological target: T1, rTRPV1 (Rattus norvegicus, UniProt O35433); type: cell-based; details: rTRPV1/CHO
# Method in brief: (§1)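 Both binding and function were measured on rat TRPV1 heterologously expressed in CHO cells. Affinity came from competition with [3H]RTX. Antagonism came from a functional 45Ca2+ uptake assay. Values are mean ± SEM from 3 or more experiments.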
# [2] = biological target: T1, rTRPV1; test: [3H]RTX binding competition assay, rat TRPV1 expressed in CHO cells
# Method in brief: as §1
# T1 sequence (O35433 whole entry): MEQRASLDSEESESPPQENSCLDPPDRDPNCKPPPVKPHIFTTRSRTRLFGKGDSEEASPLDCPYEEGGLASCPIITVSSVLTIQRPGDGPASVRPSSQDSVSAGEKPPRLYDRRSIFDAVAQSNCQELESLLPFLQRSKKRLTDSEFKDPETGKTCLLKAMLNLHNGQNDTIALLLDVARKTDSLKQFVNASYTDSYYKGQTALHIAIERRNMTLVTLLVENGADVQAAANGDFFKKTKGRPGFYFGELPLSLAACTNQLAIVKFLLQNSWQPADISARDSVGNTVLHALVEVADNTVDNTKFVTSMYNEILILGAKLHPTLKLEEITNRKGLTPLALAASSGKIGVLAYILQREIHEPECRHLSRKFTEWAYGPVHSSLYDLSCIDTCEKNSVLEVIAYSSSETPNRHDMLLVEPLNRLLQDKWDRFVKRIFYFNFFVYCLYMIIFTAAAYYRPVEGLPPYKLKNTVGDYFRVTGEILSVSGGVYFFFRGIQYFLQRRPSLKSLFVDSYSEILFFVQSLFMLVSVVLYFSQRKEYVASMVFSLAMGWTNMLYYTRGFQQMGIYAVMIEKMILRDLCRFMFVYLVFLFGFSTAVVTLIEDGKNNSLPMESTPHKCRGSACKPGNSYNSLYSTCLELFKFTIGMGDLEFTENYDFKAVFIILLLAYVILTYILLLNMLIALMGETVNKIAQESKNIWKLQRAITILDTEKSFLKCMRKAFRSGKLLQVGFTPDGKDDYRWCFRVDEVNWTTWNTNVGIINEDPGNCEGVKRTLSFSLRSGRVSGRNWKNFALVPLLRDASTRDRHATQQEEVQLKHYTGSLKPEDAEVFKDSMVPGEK
smiles,measurement,setting,value
"CC(C(=O)NCc1ccc(C(C)(C)C)cc1)c1ccc(NS(C)(=O)=O)c(I)c1 (stereo not shown) [compound 57, N-(4-tert-Butylbenzyl)-2-[3-iodo-4-(methylsulfonylamino)phenyl]propionamide]",fold reduction in potency as antagonist compared to 54,[1],4 fold
"CC(C(=O)NCc1ccc(C(C)(C)C)cc1)c1ccc(NS(C)(=O)=O)c(Br)c1 (stereo not shown) [compound 56, N-(4-tert-Butylbenzyl)-2-[3-bromo-4-(methylsulfonylamino)phenyl]propionamide]",fold reduction in potency as antagonist compared to 54,[1],4 fold
"C[C@H](C(=O)NCc1ccc(C(C)(C)C)cc1)c1ccc(NS(C)(=O)=O)c(F)c1 [54S, N-(4-tert-Butylbenzyl)-(2S)-2-[3-fluoro-4-(methylsulfonylamino)phenyl]propionamide]",fold enhancement in receptor activity compared to 54,[2]; binding and antagonism together,~2 fold
"CC(C(=O)NCc1ccc(C(C)(C)C)cc1)c1ccc(NS(C)(=O)=O)c(Cl)c1 (stereo not shown) [compound 55, N-(4-tert-Butylbenzyl)-2-[3-chloro-4-(methylsulfonylamino)phenyl]propionamide]",fold reduction in potency as antagonist compared to 54,[1],4 fold
"C[C@@H](C(=O)NCc1ccc(C(C)(C)C)cc1)c1ccc(NS(C)(=O)=O)c(F)c1 [54R, N-(4-tert-Butylbenzyl)-(2R)-2-[3-fluoro-4-(methylsulfonylamino)phenyl]propionamide]",fold weaker activity compared with 54S,"[2]; rTRPV1, binding and antagonism together",30- to 40 fold
"CC(C(=O)NCc1ccc(C(C)(C)C)cc1)c1cc(F)c(NS(C)(=O)=O)c(F)c1 (stereo not shown) [compound 58, N-(4-tert-Butylbenzyl)-2-[3,5-difluoro-4-(methylsulfonylamino)phenyl]propionamide]",fold enhancement in binding affinity compared to 54,[2]; rTRPV1/CHO,2 fold
"COc1cc(C(C)C(=O)NCc2ccc(C(C)(C)C)cc2)ccc1NS(C)(=O)=O (stereo not shown) [compound 71, N-(4-tert-Butylbenzyl)-2-[3-methoxy-4-(methylsulfonylamino)phenyl]propionamide]",fold reduced activity in binding affinity and antagonism,"[2]; rTRPV1/CHO, binding and antagonism together, compared with 54",10 to 30 fold
